The record followed here is publication PMC12059366 (Biomolecules & Therapeutics, 2025).

Data set [1] relates to complementary DNAs. The data set can be described thus: Melting temperature. It counts as binding. As to conditions: 2 μM PNA-DNA duplex, 10 mM sodium phosphate pH 7.0, 0.1 M NaCl; absorbance at 260 nm, 25°C to 90°C at 1.0°C per minute.
Data set [2] relates to IDO1. The data set can be described thus: IDO1 gene expression by q-RT-PCR in IFNγ-treated human keratinocytes. It counts as cell-based. The note with it: compound 24 h before IFNγ, n=3. The gist of the method:
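Primary neonatal foreskin human keratinocytes in supplemented KBM Gold medium were pretreated with test PNA for 24 h, then given recombinant human IFNγ in KBM Gold basal medium. The control was scrambled PNA at 0.1 μM. RNA was extracted with TRIzol and RNeasy, then reverse-transcribed. IDO1 was measured by TaqMan q-RT-PCR against RPL13A using the Pfaffl method. Results are mean ± SD, n=3, t-test.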

For data set [3], the system named is PGE2. The data set can be described thus: PGE2 level by ELISA in supernatants of IFNγ-treated human keratinocytes. Type of data set: cell-based. The note with it: concentration-dependent, n=3.
Data set [4] relates to IL-6. Briefly: IL-6 level by ELISA in supernatants of IFNγ-treated human keratinocytes. The note with it: concentration-dependent, n=3. Type of data set: cell-based.
In data set [5] the test system is IL-8. The data set can be described thus: IL-8 level by ELISA in supernatants of IFNγ-treated human keratinocytes. It counts as cell-based. The note with it: concentration-dependent, n=3. For orientation: In an ELISA, binding on a coated surface is turned into a signal by an enzyme label.
For data set [6], the system named is IDO1 pre-mRNA. The data set can be described thus: IDO1 gene expression by q-RT-PCR in human keratinocytes. Type of data set: cell-based. The note with it: non-cytotoxic concentrations (Fig. 2B, 2C), n=3.

With CG*^2TA*C*TTTGA*TTG*^2 [Compound 4], in data set [1], the “Tm (binding affinity to complementary DNA)” value worked out at 72.07 °C.

In the case of “Compound 2: modified PNA oligomer with cationic lipid-bearing nucleobases targeting IDO1 pre-mRNA (CTCCAAACCTTACG; PNA; cationic lipid-bearing nucleobases)”, the IDO1 expression entry in data set [2] is “significantly inhibits IDO1 expression”. The “PGE2 level in cell culture supernatant” value in data set [3] is on record as “effectively reduced”. For the same substance, in data set [4], the “IL-6 level in cell culture supernatant” value is reported as “effectively reduced”. In data set [1], the “Tm (binding affinity to complementary DNA)” value worked out at 82.07 °C. The “IL-8 level in cell culture supernatant” value in data set [5] was “effectively reduced”. Besides, the “IDO1 gene expression, concentration-dependent analysis” value in data set [6] is given as “significant inhibitory effect”.
